# In PMC5321513 (Structure (London, England : 1993), 2017):
# Where a SMILES comes first, the peptide text is derived from it. [ ]: non-standard residue; d: D form. pS = N[C@@H](COP(=O)(O)O)C(=O)O
# Experiments:
# 14-3-3γ = biological target: T1, 14-3-3γ (Homo sapiens, UniProt P61981); assay: Isothermal titration calorimetry; format: binding; details: 30 °C, pH 7.6
# T1 sequence (P61981 1-247): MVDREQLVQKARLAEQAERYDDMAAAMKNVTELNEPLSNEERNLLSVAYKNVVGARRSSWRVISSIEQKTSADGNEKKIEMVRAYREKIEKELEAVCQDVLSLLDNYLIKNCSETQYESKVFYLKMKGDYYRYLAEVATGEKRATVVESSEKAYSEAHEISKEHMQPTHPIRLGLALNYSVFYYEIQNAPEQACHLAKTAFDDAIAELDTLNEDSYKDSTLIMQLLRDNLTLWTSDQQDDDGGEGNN
# Procedure, shortened: (§1)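 ITC was run at 30 °C in 20 mM Tris-HCl pH 7.6 with 150 mM NaCl, 0.1 mM EDTA and 2 mM β-mercaptoethanol. 2 μl aliquots of 14-3-3 were injected into a 0.2 ml cell holding the test phosphopeptide: 44 μM peptide titrated with 0.5 mM full-length human 14-3-3γ, or 100 μM peptide titrated with 1 mM 14-3-3σ. Heat of dilution was subtracted before curve fitting. There were at least three repeats with varied concentrations.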
# 14-3-3σ [1] = biological target: T2, 14-3-3σ (Homo sapiens, UniProt P31947); assay: Isothermal titration calorimetry; format: binding; details: 30 °C, pH 7.6
# T2 sequence (P31947 1-231): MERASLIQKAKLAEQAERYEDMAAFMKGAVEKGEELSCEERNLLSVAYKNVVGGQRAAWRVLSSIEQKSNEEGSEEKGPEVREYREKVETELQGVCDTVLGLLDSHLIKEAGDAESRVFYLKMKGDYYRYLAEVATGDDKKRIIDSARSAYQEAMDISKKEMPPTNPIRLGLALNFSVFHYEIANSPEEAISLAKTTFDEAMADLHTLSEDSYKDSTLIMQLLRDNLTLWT
# Procedure, shortened: as §1
# 14-3-3 dimer = assay: Affinity of pHSPB6 dimer to the 14-3-3 dimer; format: binding, human; details: Discussion
# 14-3-3ζ = details: ref Sluchanko et al., 2011; cited from earlier work
# 14-3-3 = details: in vitro; ref Sudnitsyna et al., 2012; cited from earlier work
# 14-3-3σ [2] = biological target: T2, 14-3-3σ; assay: Fluorescence competition titration; format: binding; details: equimolar concentration and 7-fold excess of phosphopeptide; 30°C
# 14-3-3σ [3] = biological target: T2, 14-3-3σ; assay: AEDANS fluorescence titration of pHSPB6AEDANS by 14-3-3σ; format: binding; details: excitation at 336 nm, 4.2 µM pHSPB6AEDANS, 30°C
# Procedure, shortened: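 Full-length HSPB6 was phosphorylated at Ser16 by PKA in vitro and moved into 20 mM HEPES pH 7.5 with 100 mM NaCl. It was reduced with 20 mM DTT for 20 min at room temperature, desalted, then labelled with a 6-fold molar excess of 1,5-I-AEDANS (1 h room temperature, then overnight at 4 °C), reaching 90% labelling. Human 14-3-3σ(1-231) was added stepwise with 5 min equilibration at 30 °C. Excitation was 336 nm and emission was read at 488 nm. Curves were buffer-corrected and fitted to a quadratic equation.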
compound,measurement,setting,value
CC(C)C[C@H](NC(=O)CNC(=O)[C@@H]1CCCN1C(=O)[C@H](CC(C)C)NC(=O)[C@@H]1CCCN1C(=O)[C@H](C)NC(=O)[C@H](COP(=O)(O)O)NC(=O)[C@H](C)NC(=O)[C@H](CCCNC(=N)N)NC(=O)[C@H](CCCNC(=N)N)NC(=O)[C@H](CC(C)C)NC(=O)[C@@H](N)Cc1c[nH]c2ccccc12)C(=O)N[C@@H](CCCCN)C(=O)O [phosphopeptide 11-23] (H-WLRRA[pS]APLPGLK-OH),stoichiometry of binding (ITC),14-3-3γ,one peptide per 14-3-3 subunit
same,stoichiometry of binding (ITC),14-3-3σ [1],one peptide per 14-3-3 subunit
pHSPB6: phosphorylated small heat shock protein HSPB6 (HSP20),apparent affinity to the 14-3-3 dimer,14-3-3 dimer,submicromolar apparent affinity
same,affinity to 14-3-3ζ,14-3-3ζ,micromolar affinity
"phosphocofilin: phosphocofilin, 14-3-3 complex partner",direct 14-3-3/phosphocofilin interaction,14-3-3,could not be confirmed in vitro
"pHSPB6^AEDANS: phosphorylated full-length HSPB6 stoichiometrically labeled at its unique Cys46 residue with 1,5-I-AEDANS",14-3-3σ/pHSPB6AEDANS interaction in the presence of phosphopeptide,14-3-3σ [2],"resulted in a saturable curve (Fig.2b), suggestive of a retained 14-3-3σ/pHSPB6^AEDANS interaction"
same,fluorescence peak shift upon titration with 14-3-3σ,14-3-3σ [3],shifted from 486 to 479 nm
